# TCR CD3 inh: inhibitors of human TCR-CD3 interaction | AID 651800 | TAMRA-labeled TCR probe fluorescence, biochemical | inhibition, % at 9.4 µM | 0.37% of 360,000 active; in the data active = inhibition above about 19%;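 also: recombinant mutant TCR 2C K166C tagged with TAMRA read by polarization; 0% = receptor in buffer alone and 100% = receptor with positive control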
# SIAE inh: human SIAE inhibition, primary screen; Q9HAT2; SIAE FP-Rh probe binding, fluorescence polarization; inhibition, % at 9.66 µM; 0.69% of 370,000 active; AID 1053197;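 active = inhibition above a cutoff: mean of compounds within the control limits plus 3 SD of those, cut at about 17% in these data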;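 also: 0% = plate median of compound wells and 100% = probe without SIAE protein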
# ABHD4 inh: inhibits mouse alpha/beta hydrolase domain 4; Q8VD66; purified mABHD4, FP-Rh probe fluorescence polarization; inhibition, % at 8.92 µM; 0.54% of 370,000 active; AID 720543;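 active = inhibition exceeding the mean over every tested compound plus 3 SD, cut at about 30% in these data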;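 also: 0% = plate median of compound wells and 100% = S159A mutant with DMSO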
#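 assay system = mABHD4 protein | compound dosing = single nominal dose of 8.92 µM, 0.89% DMSO final | read-out basis = percent inhibition of probe binding, normalized to plate controls | schedule = Enzyme–compound pre-incubation 45 min, then probe 60 min, both 25 °C | detection = fluorescence polarization, excitation 525 nm, emission 598 nm, BODIPY TMR filters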
# PRMT1 inh: PRMT1 (human) inhibition, primary screen; recombinant PRMT1, activity-based probe fluorescence polarization; inhibition, % at 2.79 µM; 1.3% of 370,000 active; AID 652257;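 active = inhibition above about 21% made by adding two undisclosed values, limit read from the data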
# Target sequence (Q99873 whole entry, looked up): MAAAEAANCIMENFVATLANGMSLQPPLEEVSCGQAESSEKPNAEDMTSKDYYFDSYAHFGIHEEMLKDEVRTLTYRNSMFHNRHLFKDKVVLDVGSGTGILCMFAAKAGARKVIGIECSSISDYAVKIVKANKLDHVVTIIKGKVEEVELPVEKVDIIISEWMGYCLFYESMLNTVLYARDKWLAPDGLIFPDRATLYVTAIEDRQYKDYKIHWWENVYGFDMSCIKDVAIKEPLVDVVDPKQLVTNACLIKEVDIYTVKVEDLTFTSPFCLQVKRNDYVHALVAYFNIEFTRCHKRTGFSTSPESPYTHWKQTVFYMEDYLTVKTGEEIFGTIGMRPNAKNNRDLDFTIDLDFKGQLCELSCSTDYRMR
# HTRA1 inh: blocks human HTRA1 serine peptidase | Q92743 | recombinant HTRA1, FP-rhodamine activity-based probe, fluorescence polarization | inhibition, % at 5.96 µM | 0.5% of 340,000 active | AID 504803; in the data active = inhibition above about 36%;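 also: 0% = enzyme with DMSO and 100% = wells lacking enzyme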
# SIAE inh conf: confirmation of human SIAE inhibitors; shares compounds with SIAE inh; SIAE FP-Rh activity-based probe, fluorescence polarization; 13% of 2,300 active; inhibition, % at 9.66 µM; AID 1117263;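 active = mean inhibition of the replicates above the hit cutoff set in the primary screen, cut at about 17% in these data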;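 also: 0% = SIAE with DMSO and probe and 100% = probe without SIAE; inhibitors lower polarization as more probe stays unbound to SIAE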
# Starred values were filed as active, the others as inactive; nt = no result given. The list is not random: actives were taken first. Their share in the collection is about 2.5%.
SMILES,TCR CD3 inh,SIAE inh,ABHD4 inh,PRMT1 inh,HTRA1 inh,SIAE inh conf
O=C(CSC1=Nc2ccccc2C2CC=NN12)NCc1ccco1 (centres undefined),8,2,-2,3,-1,nt
Oc1ccc(Nc2nc(-c3cccs3)cs2)cc1,-3,20*,-1,14,23,6
CC(=O)Nc1ccc(S(=O)(=O)N(C)CC(=O)OCC(=O)N2CCCCC2)cc1,6,-4,1,-1,3,nt
O=C(COC(=O)C1CCN(S(=O)(=O)c2ccc3c(c2)OCCO3)CC1)Nc1cccc2ccccc12,-2,18*,0,-4,2,-1
CN1CCN(c2ccc(CNC(=O)c3ccc(-c4ccc(F)c(F)c4)c4ccoc34)cc2)CC1,10,19*,6,0,nt,7
O=C1CCCc2oc3ccc(NS(=O)(=O)c4cccc5cccnc45)cc3c21,5,-1,2,-2,-7,nt
COc1ccc(/C=C2\SC(=S)N(CC(=O)OCC(=O)Nc3ccc([N+](=O)[O-])cc3OC)C2=O)cc1,6,11,-1,-1,3,nt
CCC(=O)N1CCc2cc(Br)c(S(=O)(=O)NCCCN(C)Cc3ccccc3)cc21,nt,5,7,-1,nt,nt
COc1ccc(O)c(/C=N/Nc2nc(C)cc(-c3ccccc3)n2)c1,-2,22*,7,-2,6,6
Cc1cccc(NCc2cc(Cl)ccc2O)n1,0,5,-2,-4,-5,nt
COC(=O)C1CN(Cc2cn(CCC3OCCO3)nn2)CCS(=O)(=O)N1Cc1ccc(C)cc1 (centres undefined),nt,0,6,1,nt,nt
Cc1nn(C)c(Cl)c1CN1CCC(CO)(CCOc2ccccc2)CC1,10,17*,-2,-8,5,0
Cc1cccc(C(=O)NCC(=O)NCC(c2ccco2)N2CCCCC2)c1 (centres undefined),-2,18*,0,-3,-8,1
CCCc1c(C(=O)NNc2ccccc2OC)cnn1-c1ccccc1,-6,18*,3,-3,9,3
Fc1ccc(C2CC(c3ccco3)=NN2c2ccccc2)cc1 (centres undefined),5,9,2,0,-3,nt
COc1ccc(N2C(=O)CC(NCc3ccncc3)C2=O)cc1 (centres undefined),-2,4,-6,8,-2,nt
Cc1ccc2nc(SCC(=O)c3cc(C)n(C)c3C)[nH]c2c1,-1,10,0,7,-6,nt
O=C(NNC(=S)Nc1ccc(Cl)cc1Cl)c1cccnc1,-3,20*,10,-2,-3,2
Cc1nc2c(C)cccc2cc1C(=O)N/N=C/c1cccnc1,1,18*,5,-4,3,2
Cc1nnc(N(C)C(=O)c2ccccn2)s1,3,32*,2,1,3,4
Cc1ccc(NC(=O)C2CCCN(c3nnc(-n4cccc4)s3)C2)c(C)c1 (centres undefined),nt,-4,-2,1,nt,nt
Cc1cccc(OCCn2cc(/C=N/NC(=O)c3ccncc3)c3ccccc32)c1,7,31*,7,1,6,-3
Nc1nc(C(F)(F)F)cc(=O)[nH]1,0,21*,-1,-3,5,-2
O=C(CNC1C(=O)Nc2ccccc21)Sc1ccccc1 (centres undefined),-1,-4,0,-5,0,nt
NS(=O)(=O)c1ccc(Sc2nc3ccccc3s2)c([N+](=O)[O-])c1,-3,6,-11,-2,-6,nt
SMILES,TCR CD3 inh,SIAE inh,ABHD4 inh,PRMT1 inh,HTRA1 inh,SIAE inh conf
Cc1ccc(-n2ccnc(SCC(=O)NC3CCCC3)c2=O)cc1Cl,0,17*,9,15,1,-9
COc1ccc(/C=C/C(=O)NC(=S)Nc2cc([N+](=O)[O-])ccc2O)cc1OC,50*,18*,12,0,6,-5
NC(=S)NN=Cc1nccc2ccccc12,-5,-2,29,-3,21,nt
Cc1ccc(S(=O)(=O)NC(=O)c2cc(C)n(C3CC3)c2C)cc1,4,24*,12,-3,3,5
C#CCONC(=O)c1cc(OCC(F)(F)F)ccc1OCC(F)(F)F,0,18*,5,-2,-1,0
COC(=O)CCCc1nc2ccccc2s1,7,63*,5,-1,-5,0

# Screening data from PubChem BioAssay.
